# Data as given in ChEMBL document CHEMBL3860059, “Design, Synthesis, and Biological Evaluation of First-in-Class Dual Acting Histone Deacetylases (HDACs) and Phosphodiesterase 5 (PDE5) Inhibitors for the Treatment of Alzheimer's Disease” (J Med Chem, 2016).
# Assays:
# [1] = Cytotoxicity against human THLE2 cells assessed as reduction in cell viability after 72 hrs by ATP Vialight assay; format: toxicity, cell-based, THLE-2; settings: read-out: LC50
# Summary of the method: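 Immortalized human liver THLE-2 cells in BEGM with 0.7 μg/mL phosphoethanolamine, 0.5 ng/mL EGF, antibiotics and 10% FBS, seeded at 10,000 cells/well and left 24 h at 37 °C. Compounds were added at final 0–100 μM in 1% DMSO for 72 h. Cellular ATP was read by luminescence after 45 min lysis.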
# [2] = Passive membrane permeability of the compound at 50 uM after 18 hrs by PAMPA; format: ADME; settings: read-out: Peff
# Summary of the method: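 PAMPA: 50 μM donor solution in PBS/EtOH 70:30 over PVDF membrane precoated with PBL/dodecane (20 mg/mL); PBS/EtOH acceptor; 18 h at 20 °C without shaking; duplicates; donor and acceptor concentrations by UV absorbance corrected against vehicle.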
# [3] = target: T1, Protein deacetylase HDAC6 (Homo sapiens, UniProt Q9UBN7); assay: Inhibition of full length recombinant human N-terminal GST tagged HDAC6 expressed in baculovirus infected Sf9 cells using fluorogenic HDAC substrate after 30 mins by fluorescence analysis
# T1 sequence (Q9UBN7 whole entry): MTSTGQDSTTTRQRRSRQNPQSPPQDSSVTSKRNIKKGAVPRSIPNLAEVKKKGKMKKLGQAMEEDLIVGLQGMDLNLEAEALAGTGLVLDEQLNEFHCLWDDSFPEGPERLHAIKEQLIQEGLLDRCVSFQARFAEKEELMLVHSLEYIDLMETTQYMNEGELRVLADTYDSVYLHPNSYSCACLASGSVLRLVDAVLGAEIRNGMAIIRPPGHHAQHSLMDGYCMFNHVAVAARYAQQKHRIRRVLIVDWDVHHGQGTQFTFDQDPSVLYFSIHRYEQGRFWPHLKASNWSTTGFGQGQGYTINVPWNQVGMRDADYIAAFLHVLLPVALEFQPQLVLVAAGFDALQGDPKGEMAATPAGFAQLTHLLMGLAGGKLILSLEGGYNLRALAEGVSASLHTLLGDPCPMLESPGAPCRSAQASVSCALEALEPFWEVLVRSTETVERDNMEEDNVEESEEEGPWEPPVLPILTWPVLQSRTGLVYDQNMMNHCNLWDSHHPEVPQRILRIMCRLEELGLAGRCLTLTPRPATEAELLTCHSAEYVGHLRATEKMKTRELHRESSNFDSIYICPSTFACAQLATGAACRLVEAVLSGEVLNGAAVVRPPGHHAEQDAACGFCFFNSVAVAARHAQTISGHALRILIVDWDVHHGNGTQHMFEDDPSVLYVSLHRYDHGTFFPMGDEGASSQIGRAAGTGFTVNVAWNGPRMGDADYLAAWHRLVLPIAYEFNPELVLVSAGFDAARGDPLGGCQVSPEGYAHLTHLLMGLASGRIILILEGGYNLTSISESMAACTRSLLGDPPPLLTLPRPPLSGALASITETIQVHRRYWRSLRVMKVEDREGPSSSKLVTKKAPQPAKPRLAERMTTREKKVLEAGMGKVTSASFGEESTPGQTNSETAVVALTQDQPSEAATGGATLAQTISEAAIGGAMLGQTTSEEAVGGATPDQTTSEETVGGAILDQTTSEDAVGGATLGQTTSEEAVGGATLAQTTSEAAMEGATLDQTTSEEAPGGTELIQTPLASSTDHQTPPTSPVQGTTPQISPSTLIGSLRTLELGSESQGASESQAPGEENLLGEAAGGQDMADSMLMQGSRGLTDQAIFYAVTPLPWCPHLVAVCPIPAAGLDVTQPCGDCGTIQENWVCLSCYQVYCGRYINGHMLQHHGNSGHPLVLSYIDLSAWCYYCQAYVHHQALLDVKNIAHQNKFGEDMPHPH
# Summary of the method: (§1)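 Full-length human recombinant HDAC1 (0.4 μg/mL final), HDAC2 (1.5 μg/mL), HDAC3/NCOR2 (0.1 μg/mL) or HDAC6 (3.6 μg/mL) with 10 μM fluorogenic acetyl-lysine substrate and 0.1 mg/mL BSA, 1% DMSO, 30 min at 37 °C; lysine developer 20 min at room temperature; fluorescence ex 355/em 460 nm. Vehicle = positive control, no enzyme = negative; IC50 from curve fit.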
# [4] = target: Histone deacetylase 2 (Homo sapiens, UniProt Q92769); assay: Inhibition of full length recombinant human C-terminal His-tagged HDAC2 expressed in baculovirus infected Sf9 cells using fluorogenic HDAC substrate after 30 mins by fluorescence analysis; summary of the method: as §1
# Chain of Histone deacetylase 2 (Q92769 whole entry): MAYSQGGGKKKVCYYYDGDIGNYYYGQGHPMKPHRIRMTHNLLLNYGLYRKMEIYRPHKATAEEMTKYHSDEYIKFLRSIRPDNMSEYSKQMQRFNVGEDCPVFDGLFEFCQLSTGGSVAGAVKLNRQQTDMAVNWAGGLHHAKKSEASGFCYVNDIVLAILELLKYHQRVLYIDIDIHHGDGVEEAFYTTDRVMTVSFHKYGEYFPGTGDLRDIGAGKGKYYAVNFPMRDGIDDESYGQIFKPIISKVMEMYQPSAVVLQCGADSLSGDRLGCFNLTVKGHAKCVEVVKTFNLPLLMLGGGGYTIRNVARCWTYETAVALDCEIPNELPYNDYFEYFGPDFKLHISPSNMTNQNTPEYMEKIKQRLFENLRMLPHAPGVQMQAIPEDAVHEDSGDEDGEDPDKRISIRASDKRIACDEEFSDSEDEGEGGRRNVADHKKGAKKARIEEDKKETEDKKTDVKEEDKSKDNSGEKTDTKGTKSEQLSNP
# [5] = target: Histone deacetylase 1 (Homo sapiens, UniProt Q13547); assay: Inhibition of full length recombinant human C-terminal His/Flag-tagged HDAC1 expressed in baculovirus infected Sf9 cells using fluorogenic HDAC substrate after 30 mins by fluorescence analysis; summary of the method: as §1
# Chain of Histone deacetylase 1 (Q13547 whole entry): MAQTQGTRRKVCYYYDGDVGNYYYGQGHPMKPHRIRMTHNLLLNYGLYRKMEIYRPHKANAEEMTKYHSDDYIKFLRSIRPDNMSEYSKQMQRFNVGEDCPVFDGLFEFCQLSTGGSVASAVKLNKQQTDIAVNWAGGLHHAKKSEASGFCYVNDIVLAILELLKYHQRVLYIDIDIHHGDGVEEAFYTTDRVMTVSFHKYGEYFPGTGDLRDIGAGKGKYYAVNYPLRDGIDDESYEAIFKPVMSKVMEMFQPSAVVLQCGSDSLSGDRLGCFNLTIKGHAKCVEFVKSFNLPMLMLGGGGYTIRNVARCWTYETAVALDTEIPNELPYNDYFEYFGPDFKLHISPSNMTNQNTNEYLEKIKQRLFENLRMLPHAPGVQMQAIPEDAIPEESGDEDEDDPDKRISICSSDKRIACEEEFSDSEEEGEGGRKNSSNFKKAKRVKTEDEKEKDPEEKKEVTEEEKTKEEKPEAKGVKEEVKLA
# [6] = target: cGMP-specific 3',5'-cyclic phosphodiesterase (Homo sapiens, UniProt O76074); assay: Inhibition of full length recombinant human N-terminal GST-tagged PDE5A1 expressed in baculovirus infected Sf9 cells using cGMP as substrate after 30 mins by HTRF assay
# [7] = Selectivity ratio of pIC50 for full length recombinant human N-terminal GST tagged HDAC6 expressed in baculovirus infected Sf9 cells to pIC50 for full length recombinant human C-terminal His/Flag-tagged HDAC1 expressed in baculovirus infected Sf9 cells
# [8] = Selectivity ratio of pLC50 for mouse primary glial cells to pLC50 for human THLE2 cells; format: ADME, cell-based; settings: mouse primary glial cells versus THLE2 cells
# [9] = target: Histone deacetylase 3/Nuclear receptor corepressor 2 (HDAC3/NCoR2) (Homo sapiens, UniProt O15379); assay: Inhibition of full length recombinant human C-terminal His-tagged HDAC3/N-terminal GST-tagged NCOR2 (395 to 489 residues) expressed in baculovirus infected Sf9 cells using fluorogenic HDAC substrate after 30 mins by fluorescence analysis
# Chain of Histone deacetylase 3/Nuclear receptor corepressor 2 (HDAC3/NCoR2) (O15379 whole entry, the tested form may be a part): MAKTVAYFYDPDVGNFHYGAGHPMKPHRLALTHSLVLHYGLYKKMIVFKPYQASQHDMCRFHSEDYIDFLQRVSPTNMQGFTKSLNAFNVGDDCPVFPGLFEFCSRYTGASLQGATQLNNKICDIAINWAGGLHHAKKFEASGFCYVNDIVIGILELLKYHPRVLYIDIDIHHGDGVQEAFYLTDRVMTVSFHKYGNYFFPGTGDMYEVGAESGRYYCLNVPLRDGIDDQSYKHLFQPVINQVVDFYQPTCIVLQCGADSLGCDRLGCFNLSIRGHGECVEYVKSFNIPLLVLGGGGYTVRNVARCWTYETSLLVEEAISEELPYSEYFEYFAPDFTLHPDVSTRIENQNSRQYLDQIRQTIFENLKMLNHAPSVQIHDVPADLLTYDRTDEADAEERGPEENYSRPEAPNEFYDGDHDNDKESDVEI
# Chain of Histone deacetylase 3/Nuclear receptor corepressor 2 (HDAC3/NCoR2) (Q9Y618 whole entry, further chain, the tested form may be a part): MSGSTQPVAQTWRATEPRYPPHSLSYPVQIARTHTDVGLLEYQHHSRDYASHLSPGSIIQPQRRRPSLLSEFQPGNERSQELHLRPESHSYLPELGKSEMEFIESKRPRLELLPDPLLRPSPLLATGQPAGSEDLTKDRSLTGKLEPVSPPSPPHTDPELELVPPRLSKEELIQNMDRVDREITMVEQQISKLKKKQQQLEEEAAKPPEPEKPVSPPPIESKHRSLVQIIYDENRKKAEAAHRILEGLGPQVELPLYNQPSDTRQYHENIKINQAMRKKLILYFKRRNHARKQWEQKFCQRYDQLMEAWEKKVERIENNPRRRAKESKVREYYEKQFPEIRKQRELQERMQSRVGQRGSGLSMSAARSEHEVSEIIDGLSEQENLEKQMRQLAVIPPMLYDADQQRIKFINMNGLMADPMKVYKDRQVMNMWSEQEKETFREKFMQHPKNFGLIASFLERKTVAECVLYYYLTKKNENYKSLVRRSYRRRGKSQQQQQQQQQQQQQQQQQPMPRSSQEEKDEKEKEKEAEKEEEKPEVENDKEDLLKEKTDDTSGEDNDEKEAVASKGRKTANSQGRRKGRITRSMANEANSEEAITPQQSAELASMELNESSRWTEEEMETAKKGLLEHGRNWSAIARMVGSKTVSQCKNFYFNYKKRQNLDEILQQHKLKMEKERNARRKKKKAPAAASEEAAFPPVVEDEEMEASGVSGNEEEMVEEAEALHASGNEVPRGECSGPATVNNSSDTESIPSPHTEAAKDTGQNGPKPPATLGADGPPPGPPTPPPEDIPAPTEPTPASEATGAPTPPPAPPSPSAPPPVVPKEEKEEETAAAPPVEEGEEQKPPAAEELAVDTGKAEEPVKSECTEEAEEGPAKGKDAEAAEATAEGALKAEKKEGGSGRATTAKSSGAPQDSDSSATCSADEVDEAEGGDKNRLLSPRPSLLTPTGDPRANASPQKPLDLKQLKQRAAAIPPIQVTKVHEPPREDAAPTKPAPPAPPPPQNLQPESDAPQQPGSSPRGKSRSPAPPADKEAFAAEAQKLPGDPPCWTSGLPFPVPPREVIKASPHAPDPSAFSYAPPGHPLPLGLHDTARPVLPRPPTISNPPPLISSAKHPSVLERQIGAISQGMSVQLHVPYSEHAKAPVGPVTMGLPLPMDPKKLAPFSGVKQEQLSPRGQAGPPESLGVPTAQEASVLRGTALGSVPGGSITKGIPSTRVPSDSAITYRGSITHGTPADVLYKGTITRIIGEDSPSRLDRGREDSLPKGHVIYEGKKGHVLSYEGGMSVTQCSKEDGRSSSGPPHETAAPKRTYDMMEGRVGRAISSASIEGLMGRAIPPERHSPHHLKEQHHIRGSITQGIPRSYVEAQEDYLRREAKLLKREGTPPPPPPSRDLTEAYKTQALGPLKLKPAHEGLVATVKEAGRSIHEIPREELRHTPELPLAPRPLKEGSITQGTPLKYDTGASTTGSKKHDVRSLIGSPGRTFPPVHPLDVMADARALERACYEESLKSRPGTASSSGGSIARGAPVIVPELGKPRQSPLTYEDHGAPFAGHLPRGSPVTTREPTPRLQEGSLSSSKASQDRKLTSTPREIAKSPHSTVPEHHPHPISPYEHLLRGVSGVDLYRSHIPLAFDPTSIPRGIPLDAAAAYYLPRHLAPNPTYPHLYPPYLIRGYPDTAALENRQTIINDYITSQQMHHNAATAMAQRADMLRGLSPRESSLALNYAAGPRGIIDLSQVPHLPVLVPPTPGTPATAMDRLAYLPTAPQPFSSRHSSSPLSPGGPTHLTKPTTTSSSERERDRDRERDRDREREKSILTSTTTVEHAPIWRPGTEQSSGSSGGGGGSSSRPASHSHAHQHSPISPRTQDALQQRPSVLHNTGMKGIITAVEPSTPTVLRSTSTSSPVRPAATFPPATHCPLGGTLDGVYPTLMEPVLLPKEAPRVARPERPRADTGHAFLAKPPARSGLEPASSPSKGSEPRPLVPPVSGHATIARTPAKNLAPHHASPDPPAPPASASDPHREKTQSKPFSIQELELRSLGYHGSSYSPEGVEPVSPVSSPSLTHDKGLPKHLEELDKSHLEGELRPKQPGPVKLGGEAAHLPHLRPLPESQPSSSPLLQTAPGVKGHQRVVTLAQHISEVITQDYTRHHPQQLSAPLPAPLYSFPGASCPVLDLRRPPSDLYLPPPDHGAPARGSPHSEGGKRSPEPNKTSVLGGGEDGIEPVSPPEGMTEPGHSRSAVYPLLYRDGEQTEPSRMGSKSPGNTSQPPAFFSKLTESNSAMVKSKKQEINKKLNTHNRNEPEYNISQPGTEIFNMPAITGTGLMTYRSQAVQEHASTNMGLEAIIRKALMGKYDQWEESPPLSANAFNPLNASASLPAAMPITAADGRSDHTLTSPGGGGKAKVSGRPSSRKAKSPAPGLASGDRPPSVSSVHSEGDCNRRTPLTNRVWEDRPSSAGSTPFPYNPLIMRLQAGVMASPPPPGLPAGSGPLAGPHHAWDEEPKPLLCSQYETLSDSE
"Papp at 18 h, 50 µM [2]",IC50 [3],IC50 [4],IC50 [5],IC50 [6],IC50 [9],SMILES,CC50 at 72 h [1],Ratio pIC50 [7],selectivity ratio [8]
–,709 nM,712 nM,118 nM,17 nM,–,CCCc1nn(C)c2c(=O)[nH]c(-c3cc(NCC4CCN(c5ncc(C(=O)NO)cn5)CC4)ccc3OCC)nc12,–,> 0.6,–
0.92 ×10⁻⁶ cm/s,79 nM,1870 nM,354 nM,4 nM,–,CCCc1nn(C)c2c(=O)[nH]c(-c3cc(-c4ccc(C(=O)NO)cn4)ccc3OCC)nc12,–,–,< 0.4
0.89 ×10⁻⁶ cm/s,379 nM,89 nM,14 nM,7 nM,–,CCCc1nn(C)c2c(=O)[nH]c(-c3cc(CN4CCN(c5ncc(C(=O)NO)cn5)CC4)ccc3OCC)nc12,–,> 1,< 0.4
–,5570 nM,> 20000 nM,> 20000 nM,5 nM,–,CCCc1nn(C)c2c(=O)[nH]c(-c3cc(-c4ccc(C(=O)NO)o4)ccc3OCC)nc12,–,–,–
–,2350 nM,> 20000 nM,2420 nM,13 nM,> 20000 nM,CCCc1nn(C)c2c(=O)[nH]c(-c3cc(Cc4ccc(CCC(=O)NO)cc4)ccc3OCC)nc12,–,–,–
–,10400 nM,> 20000 nM,7080 nM,44 nM,–,CCCc1nn(C)c2c(=O)[nH]c(-c3cc(NCCC(=O)NO)ccc3OCC)nc12,–,–,–
3.68 ×10⁻⁶ cm/s,196 nM,2250 nM,566 nM,23 nM,–,CCCc1nn(C)c2c(=O)[nH]c(-c3cc(Oc4ccc(C(=O)NO)cc4)ccc3OCC)nc12,–,–,< 0.4
1.52 ×10⁻⁶ cm/s,861 nM,> 20000 nM,2360 nM,4 nM,–,CCCc1nn(C)c2c(=O)[nH]c(-c3cc(-c4ccc(C(=O)NO)nc4)ccc3OCC)nc12,–,–,< 0.4
–,2120 nM,> 20000 nM,4810 nM,46 nM,–,CCCc1nn(C)c2c(=O)[nH]c(-c3cc(CCC(=O)NO)ccc3OCC)nc12,–,–,–
–,1790 nM,> 20000 nM,1530 nM,122 nM,–,CCCc1nn(C)c2c(=O)[nH]c(-c3cc(Cc4ccc(/C=C/C(=O)NO)cc4)ccc3OCC)nc12,–,–,–
–,> 10000 nM,> 20000 nM,> 20000 nM,303 nM,–,CCCc1nn(C)c2c(=O)[nH]c(-c3cc(CN4CC(C(=O)NO)C4)ccc3OCC)nc12,–,–,–
–,5370 nM,> 20000 nM,8750 nM,20 nM,–,CCCc1nn(C)c2c(=O)[nH]c(-c3cc(C4CC4C(=O)NO)ccc3OCC)nc12 (configuration not stated),–,–,–
–,12700 nM,> 20000 nM,5980 nM,22 nM,–,CCCc1nn(C)c2c(=O)[nH]c(-c3cc(NC4CCC(C(=O)NO)CC4)ccc3OCC)nc12 (configuration not stated),–,–,–
–,> 20000 nM,> 20000 nM,> 20000 nM,19 nM,–,CCCc1nn(C)c2c(=O)[nH]c(-c3cc(CC(=O)NO)ccc3OCC)nc12,–,–,–
–,584 nM,166 nM,25 nM,10 nM,43 nM,CCCc1nn(C)c2c(=O)[nH]c(-c3cc(N(C)C4CCN(c5ncc(C(=O)NO)cn5)CC4)ccc3OCC)nc12,–,> 1,–
–,1600 nM,17500 nM,7810 nM,20 nM,–,CCCc1nn(C)c2c(=O)[nH]c(-c3cc(NC4CCN(c5ccc(C(=O)NO)cc5)CC4)ccc3OCC)nc12,–,–,–
–,> 20000 nM,> 20000 nM,6420 nM,5 nM,–,CCCc1nn(C)c2c(=O)[nH]c(-c3cc(C(=O)NO)ccc3OCC)nc12,–,–,–

# The remaining lines, values behind:
SMILES,"Papp at 18 h, 50 µM [2]",IC50 [3],IC50 [4],IC50 [5],IC50 [6],IC50 [9],CC50 at 72 h [1],Ratio pIC50 [7],selectivity ratio [8]
CCCc1nn(C)c2c(=O)[nH]c(-c3cc(S(=O)(=O)N4CCN(C)CC4)ccc3OCC)nc12,2.75 ×10⁻⁶ cm/s,–,–,–,–,–,> 100000 nM,–,–
CCCc1nn(C)c2c(=O)[nH]c(-c3cc(S(=O)(=O)N4CCC(CCC(=O)NO)CC4)ccc3OCC)nc12,–,87 nM,1940 nM,406 nM,0.5 nM,–,–,–,–
CCCc1nn(C)c2c(=O)[nH]c(-c3cc(N4CCCC5(CCC(C(=O)NO)CC5)C4)ccc3OCC)nc12 (configuration not stated),–,10100 nM,> 20000 nM,9270 nM,40 nM,–,–,–,–
CCCc1nn(C)c2c(=O)[nH]c(-c3cc(NC4CCN(c5ncc(C(=O)NO)cn5)CC4)ccc3OCC)nc12,1.34 ×10⁻⁶ cm/s,441 nM,490 nM,68 nM,5 nM,31 nM,2570 nM,> 0.6,< 0.4
CCCc1nn(C)c2c(=O)[nH]c(-c3cc(OC4CCC(C(=O)NO)CC4)ccc3OCC)nc12 (configuration not stated),–,2330 nM,9830 nM,2440 nM,11 nM,–,–,–,–
CCCc1nn(C)c2c(=O)[nH]c(-c3cc(C4CCC(CC(=O)NO)CC4)ccc3OCC)nc12 (configuration not stated),–,5130 nM,> 20000 nM,6910 nM,70 nM,–,–,–,–
CCCc1nn(C)c2c(=O)[nH]c(-c3cc(CN4CCC(C(=O)NO)CC4)ccc3OCC)nc12,–,9640 nM,> 20000 nM,7620 nM,207 nM,–,–,–,–
CCCc1nn(C)c2c(=O)[nH]c(-c3cc(S(=O)(=O)N4CCN(CCCC(=O)NO)CC4)ccc3OCC)nc12,–,360 nM,4640 nM,1100 nM,2 nM,–,–,–,–
CCCc1nn(C)c2c(=O)[nH]c(-c3cc(CC4CCN(CCC(=O)NO)CC4)ccc3OCC)nc12,–,> 20000 nM,> 20000 nM,> 20000 nM,57 nM,–,–,–,–
CCCc1nn(C)c2c(=O)[nH]c(-c3cc(N4CCC5(CCC(C(=O)NO)C5)CC4)ccc3OCC)nc12 (configuration not stated),–,4340 nM,> 20000 nM,12900 nM,12 nM,–,–,–,–
CCCc1nn(C)c2c(=O)[nH]c(-c3cc(N4CCC5(CCN(c6ncc(C(=O)NO)cn6)CC5)C4)ccc3OCC)nc12,–,1900 nM,1850 nM,443 nM,74 nM,–,–,> 0.6,–
CCCc1nn(C)c2c(=O)[nH]c(-c3cc(N4CCC(CCC(=O)NO)CC4)ccc3OCC)nc12,–,1060 nM,2030 nM,603 nM,24 nM,–,–,–,–
CCCc1nn(C)c2c(=O)[nH]c(-c3cc(S(=O)(=O)N4CCN(CCC(=O)NO)CC4)ccc3OCC)nc12,–,2360 nM,> 20000 nM,10500 nM,3 nM,–,–,–,–
